# High-throughput results: PubChem, Broad Institute
# Sampled rows, rich in hits. Any-hit rate of the full collection: about 2.4%.
# EWS-Fli inh: inhibitors of EWS/Fli oncoprotein transcriptional activity; A673 NR0B1-luciferase reporter, viability-normalised; inhibition, % at 12.6 µM; 350,000 tested, 0.67% active;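 active = mean inhibition of at least 50% after viability correction, with every replicate also passing that limit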;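 also: firefly luciferase signal divided by Alamar Blue viability fluorescence both relative to DMSO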
# E-selectin induc: E-selectin induction on HUVECs; 260,000 tested, 0.37% active; AID 686992; P16581; HUVEC E-selectin immunofluorescence imaging; normalized: neutral wells 0, TNF-alpha wells 100; activation, % at 7.58 µM;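 active = mean E-selectin-positive cell signal at least 10% of the positive control, reached in at least 60% of replicates, without over 20% cell loss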
# Target sequence (P16581 whole entry, looked up): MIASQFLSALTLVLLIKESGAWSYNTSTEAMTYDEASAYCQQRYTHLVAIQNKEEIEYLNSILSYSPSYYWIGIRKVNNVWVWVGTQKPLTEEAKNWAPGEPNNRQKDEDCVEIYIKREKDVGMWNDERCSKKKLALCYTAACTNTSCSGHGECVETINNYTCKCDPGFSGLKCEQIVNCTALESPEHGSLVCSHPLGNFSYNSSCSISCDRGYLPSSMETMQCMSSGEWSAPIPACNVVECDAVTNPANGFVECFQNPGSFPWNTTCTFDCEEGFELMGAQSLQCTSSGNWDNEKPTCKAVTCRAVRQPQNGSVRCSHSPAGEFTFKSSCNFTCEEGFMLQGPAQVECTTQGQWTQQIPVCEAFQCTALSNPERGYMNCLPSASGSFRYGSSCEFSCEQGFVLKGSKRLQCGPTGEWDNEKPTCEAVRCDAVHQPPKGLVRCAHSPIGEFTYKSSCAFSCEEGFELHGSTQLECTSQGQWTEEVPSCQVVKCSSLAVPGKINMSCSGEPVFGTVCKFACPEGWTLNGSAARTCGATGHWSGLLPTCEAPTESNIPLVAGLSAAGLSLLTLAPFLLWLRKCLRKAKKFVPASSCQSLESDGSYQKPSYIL
#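 assay system = HUVEC, human umbilical vein endothelial cells | input = 3,000 HUVEC seeded per well | medium = EGM-2 growth medium on 0.1% gelatin-coated wells | dosing = one compound dose added by pin transfer | signal = immunofluorescence imaging | read-out basis = % PE-positive cells | control set = TNF-alpha, DMSO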
# LGR2 antag: Drosophila LGR2 receptor signaling inhibition; inhibition, % at 9.99 µM; HEK293 LGR2, CRE-luciferase, bursicon-stimulated, 4 h; 380,000 tested, 0.35% active;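 active = drop in luminescence signal, shown as inhibition above about 50% in the replicate tests, limit read from the data, passing the limit was not always enough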;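 also: agonist challenge used bursicon conditioned medium at about half maximal strength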
# Ecoli rRNA inh: selective bacterial rRNA inhibition in E. coli | 350,000 tested, 1.6% active | E. coli WT GFP vs humanized-ribosome RFP mutants, fluorescence, 24 h; hits give low values; DMSO median 0, no signal -100 | GFP signal change (wild-type ribosome), % (test concentration not listed) | AID 720706;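 active = significant combined selectivity score with lowered wild-type GFP, culture density cut under 30%, mutant RFP and density less affected; inactive = any of these conditions unmet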
# DNA binder FP: small molecule DNA binding by fluorescence polarization. shares compounds with EWS-Fli inh. salmon sperm DNA acridine orange fluorescence polarization. AC35, µM (titrated, usually from 68 µM), for the others: top-dose activity change, negative = DNA binding. 640 tested, 2% active;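 active = fitted curve reaches a 35% signal fall AC35 below twice the sample's top valid tested dose, actives reach about 48 µM in these data; inactive = the rest, including activity in the rising direction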;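 also: lower polarization ratio signals compound binding to DNA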
# * = called active by the depositor; ? = inconclusive; . = no result shown; ! = not confirmed by another sample; [ ] = remark or other dose.
SMILES,EWS-Fli inh,E-selectin induc,LGR2 antag,Ecoli rRNA inh,DNA binder FP
C[C@@H]1CN([C@H](C)CO)C(=O)c2cc(NS(=O)(=O)c3ccc(Cl)cc3)ccc2O[C@@H]1CN(C)Cc1ccc(Cl)c(Cl)c1,53.2*,-0.1,13.8,0.5,0.3%
O=C1CS/C(=N/N=C/c2ccncc2)N1,14.4,0.1,-2.0,5.5,.
O=C1Nc2ccccc2C1=Nc1ccc(Br)cc1,55.1*,0.4,-4.6,-3.0,-14.0%
COc1ccc(S(=O)(=O)N2CCCCN3[C@H](CO)[C@@H](c4ccc(-c5cccnc5)cc4)[C@@H]3C2)cc1,.,-0.7,6.8,-4.6,.
CCCNC(=O)N1CC2(CN(C(=O)CC3CC3)C2)c2c(n(C)c3cc(OC)ccc23)[C@@H]1CO,-0.1,-0.5,-6.0,0.4,.
CN(C)C(=O)c1cccc(-c2ccc(C3[C@@H]4CN(Cc5nccs5)C[C@H]3N4)cc2)c1 (stereo not given in full),58.6*!,0.3,-11.1,0.6,-2.7%
COc1ccc(NC(=O)N2C[C@@H](O)COC[C@H]3O[C@H](CC(=O)NCc4ccccc4OC)CC[C@@H]32)cc1,-7.9,0.0,-1.6,2.1,.
Cc1cc(Br)ccc1N=C1C(=O)Nc2ccccc21,55.1*,.,14.2,0.1,-2.4%
O=C(O)COc1ccc(/C=C2\SC(=Nc3ccccc3)N(c3ccccc3)C2=O)cc1,11.3,0.4,8.8,5.3,.
COc1cc2c(cc1NC(=O)CN(C)Cc1ccc(OC)c(OC)c1)oc1ccccc12,53.1*,.,-8.3,-13.5,-6.2%
CN1CCN(C(=O)C[C@@H]2CC[C@@H]3[C@H](COc4ccc(NC(=O)c5ccc(F)c(F)c5)cc4C(=O)N3C)O2)CC1,-2.2,-0.1,17.8,-0.5,.
COc1ccc(CN(C)C[C@H]2Oc3ccc(NC(=O)CCCCCC(=O)Nc4ccccc4N)cc3CC(=O)N([C@H](C)CO)C[C@H]2C)cc1,55.9*,0.4,-9.3,-1.2,-4.1%[56 µM]
C[C@H]1CN([C@@H](C)CO)C(=O)c2cc(C3=CCCCC3)cnc2O[C@H]1CN(C)Cc1ccccc1F,9.6,-0.2,-6.6,3.6,.
O=c1c2ccccc2oc2cc(C#CC3(O)CCCCC3)ccc12,76.6*,0.1,.,-27.6,5.5%
Cc1cccc(C(=O)OCC(=O)c2ccc3c(c2)OCCO3)c1O,-79.3,4.7,-11.4,8.7,.
Cc1ccc(S(=O)(=O)Nc2cccc3c2O[C@H](CN(C)Cc2ccc(Oc4ccccc4)cc2)[C@@H](C)CN([C@H](C)CO)C3=O)cc1,2.9,-0.2,23.3,1.3,.
COc1ccc2c3c([nH]c2c1)[C@@H](CO)N(C(=O)c1ccccn1)CC31CN(C(=O)C2CCCCC2)C1,.,.,.,-1.1,.
O=C1C[C@@](C(=O)NCCN2CCOCC2)(c2ccc([N+](=O)[O-])cc2)[C@@H](c2ccc(CO)cc2)N1CC12CC3CC(CC(C3)C1)C2,16.6,.,.,.,.
COc1ccc(/C=C/C(=O)c2cc(F)ccc2OC(=O)c2ccccc2OC)cc1OC,59.4*,.,?,-7.2,-4.2%
COc1ccc(/C=C/C(=O)c2ccc(C(=O)/C=C/c3ccc(OC)c(OC)c3)cc2)cc1OC,61.8*,.,7.1,8.4,-23.1%
O=C(C[C@@H]1CC[C@@H](NC(=O)NC2CCCC2)[C@H](CO)O1)NCc1ccc(F)cc1,-17.7,0.0,8.2,1.8,.
CCS(=O)(=O)N1CC(=O)N2[C@H](CO)[C@@H](c3ccc(C#Cc4ccc(F)cc4)cc3)[C@@H]2C1,.,.,.,-59.0,.
Nc1nc(CSC(=S)N2CCCCC2)nc(Nc2ccccc2)n1,-24.7,.,-75.1,-4.5,.
O=C1C(Oc2ccccc2)C(c2cccs2)N1Cc1ccc2c(c1)OCO2 (stereo not given),.,.,15.6,.,.
CC(=O)c1sc(NC(=O)CSCc2c(C)noc2C)nc1-c1ccccc1,2.2,.,6.0,.,.
SMILES,EWS-Fli inh,E-selectin induc,LGR2 antag,Ecoli rRNA inh,DNA binder FP
CCN1/C(=C/C(C)=C/c2sc3ccccc3[n+]2CC)Sc2ccccc21,77.8*!,155.3*,109.6*!,-36.4,2.21µM*
Cc1ccc(N2C(=O)c3cccc4c(N)ccc(c34)C2=O)c2cccnc12,59.8*,.,-1.2,35.2,-6.2%
C[C@H]1CN([C@@H](C)CO)C(=O)Cc2cc(NC(=O)CCC(F)(F)F)ccc2O[C@H]1CN(C)Cc1ccc(C(=O)Nc2ccccc2N)cc1,53.4*,.,10.6,-1.3,2.7%[56 µM]
O=C(O)c1ccccc1C(=O)Nc1ccc(Oc2ccc3ccccc3c2)cc1,57.7*,.,-80.7,-59.2,0.5%
C[C@H]1CN([C@@H](C)CO)C(=O)c2cc(NS(=O)(=O)c3ccc(Cl)cc3)ccc2O[C@H]1CN(C)Cc1ccc(Cl)c(Cl)c1,60.6*,-0.1,14.8,3.7,-18.1%
O=S(=O)(c1ccc(F)cc1)N1C[C@H]2[C@@H](c3ccccc31)[C@H](CO)N2Cc1ccccc1Cl,59.6*,0.0,1.3,-13.4,-4.8%
